# In the library only some 1.7% were active in any assay of this set; here they are far more common.
# EBNA-1 inhibitor – blocks EBNA-1 binding to DNA; EBNA-1 DNA binding, fluorescence polarization; inhibition, % at 14.8 µM; 300,000 tested, 0.34% active; AID 1950; in the data active = inhibition above about 28%
# PREPL inh – inhibitors of human prolyl oligopeptidase-like enzyme PREPL; 320,000 tested, 0.68% active; Q4J6C6; inhibition, % at 5.96 µM; recombinant PREPL, fluorescence polarization activity-based probe; in the data active = inhibition above about 43%;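 also: 0% = enzyme with DMSO and 100% = wells lacking enzyme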
# Apaf-1 inh – blocks human Apaf-1 apoptosome activity; 330,000 tested, 0.71% active; inhibition, % at 20 µM; reconstituted apoptosome caspase-3 activity, DEVD-Rh110 fluorescence; O14727; active = inhibition of at least 40% at 20 µM;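 also: plate controls were DMSO wells for no effect and DEVD-CHO caspase inhibitor wells for full effect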
#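 Material: cell-free apoptosome with Apaf-1, procaspase-3 and caspase-9; Buffer or medium: Hepes pH 7.5 with detergent and BSA; Reagent: cytochrome c trigger plus (Z-DEVD)2-Rh110 caspase-3 substrate; Times: compound with Apaf-1, dATP, procaspase-3 30 min, then 50 min reaction, room temperature; Technique: Rh110 fluorescence intensity.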
# ZTA DNA inh – counter-screen for EBNA-1 inhibitors: inhibitors of Epstein-Barr virus ZTA; P03206; ZTA-DNA binding, fluorescence polarization; inhibition, % at 11 µM; 320,000 tested, 0.15% active; in the data active = inhibition above about 33%
# Target sequence (P03206 whole entry, looked up): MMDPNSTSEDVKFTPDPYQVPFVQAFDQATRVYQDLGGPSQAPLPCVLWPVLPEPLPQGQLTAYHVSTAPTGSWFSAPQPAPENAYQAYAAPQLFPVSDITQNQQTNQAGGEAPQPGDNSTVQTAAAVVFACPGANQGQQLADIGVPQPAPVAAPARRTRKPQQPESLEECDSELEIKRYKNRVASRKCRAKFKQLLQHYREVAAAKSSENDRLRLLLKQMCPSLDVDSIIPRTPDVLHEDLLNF
# UBC13 inh – inhibitors of human UBC13 polyubiquitin chain formation. P61088. TR-FRET. inhibition, % at 20 µM. 330,000 tested, 0.47% active. AID 485273; in the data active = inhibition above about 45%, passing the limit was not always enough; inconclusive = no clear call, values can overlap the other calls
# Target sequence (P61088 whole entry, looked up): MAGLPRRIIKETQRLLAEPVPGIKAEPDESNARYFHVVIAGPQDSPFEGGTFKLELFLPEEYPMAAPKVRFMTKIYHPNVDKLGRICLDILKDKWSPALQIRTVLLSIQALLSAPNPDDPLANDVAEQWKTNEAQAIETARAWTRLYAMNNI
# Casp3 UBC13 ctr – inhibits human caspase-3 in UBC13 counter-screen; shares compounds with UBC13 inh; Recombinant caspase-3, Caspase-Glo 3/7 luminescence, 60 min; AID 488856; inhibition, % at 20 µM; 1,400 tested, 4% active;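 active = mean inhibition across replicates above about 26%, limit read from the data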;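 also: plate controls were DMSO with caspase-3 for no effect and DMSO wells lacking enzyme for full effect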
# UBC13 conf – human UBC13 polyubiquitin inhibition, confirmed. 1,400 tested, 68% active. UBC13 polyubiquitination, TR-FRET, biochemical. AID 488859. shares compounds with UBC13 inh. inhibition, % at 10 µM; in the data active = inhibition above about 45%; inconclusive = no clear call, values can overlap the other calls
# An asterisk follows results filed as active; ? = inconclusive; . = no result shown.
SMILES,EBNA-1 inhibitor,PREPL inh,Apaf-1 inh,ZTA DNA inh,UBC13 inh,Casp3 UBC13 ctr,UBC13 conf
O=C1NC(c2cccc(Cl)c2)Oc2ccccc21 (stereo not given),10,11,-3,-18,0,.,.
CCOC(=O)c1c(NC(=O)C(NCCN(C)C)c2ccccc2)sc2c1CCCC2 (stereo not given),2,30,14,17,48*,-3,88*
O=C(NC1CC1)C1=C[C@H](c2ccc(Br)cc2)C[C@H](OCc2ccc(CO)cc2)O1,9,15,14,7,6,.,.
Cc1nc2ccccc2c(=O)n1NC(=O)/C=C/c1ccc(Br)cc1,-12,-28,6,-20,60*,7,53*
CCCCNc1c(-c2ccc(OC)c(SC3CCCCC3)c2)nc2cc(C)ccn12,-14,18,21,-5,50*,3,22
COc1ccc(-c2csc(NC(=O)CSc3n[nH]c(C)n3)n2)cc1,-14,-50,13,9,2,.,.
COc1cccc(NC(=O)CN(C)C(=O)c2cccnc2Nc2cccc(C(F)(F)F)c2)c1,.,-14,15,-12,47*,-1,34
CC(=O)NC(c1cccs1)c1cc(Cl)c2ccccc2c1O (stereo not given),.,11,8,11,71*,-2,58*
NC(=S)N=Nc1c(O)n(CCCl)c2ccc(Cl)cc12,6,11,3,9,68*,-3,90*
Cc1cccc(CSCCNC(=S)Nc2ccccc2)c1,-7,-4,18,-19,48*,6,10
O=C(Nc1nnc(-c2ccc(F)cc2)o1)c1cc(Cl)sc1Cl,9,-2,6,12,-7,.,.
S=C(NCc1ccco1)N1CCN(Cc2ccco2)CC1,-10,9,3,2,-5,.,.
C#CCNC(=O)C1=C[C@H](c2cn(C(C)=O)c3ccccc23)C[C@H](OCc2ccc(CO)cc2)O1,2,13,6,-3,63*,-2,46*
O=C(c1ccc(N2C(=O)c3ccccc3C2=O)cc1)N1CCCCC1,-16,4,1,-11,3,.,.
Cc1ccc(S(=O)(=O)N2c3cc(C)ccc3OCC2C(C)(C)C)cc1 (stereo not given),-5,-9,12,8,4,.,.
NC(=S)N=Nc1c(O)[nH]c2ccccc12,2,2,-11,-5,63*,2,80*
CCCCNC(=O)Nc1cc(C(F)(F)F)c[nH]c1=O,9,3,4,-13,5,.,.
C=CCn1c(O)c(CN2CCOCC2)c(C)c(C#N)c1=O,5,3,18,10,0,.,.
COc1cc(-c2nnc(SC/C=C/c3ccccc3)n2N)cc(OC)c1OC,3,10,8,9,-16,.,.
Cc1ccccc1OCC(O)CN1CCN(CCN2C(=O)c3cccc4cccc(c34)C2=O)CC1 (stereo not given),-13,-17,23,-19,50*,0,76*
CN1CCN(C2=C(Cl)C(=O)N(C3CCCCC3)C2=O)CC1,12,6,4,3,-4,.,.
COc1ccc(Cn2c(SCC(=O)NCc3ccco3)nc3ccsc3c2=O)cc1,-5,6,-2,-11,66*,-4,74*
COc1ccnc2c1c(=O)n(Cc1ccc(Cl)cc1)c(=O)n2C,5,-24,11,2,71*,0,?
COc1ccc(C(=O)Nn2c(SCC(=O)N3CCC(C)CC3)nc3ccccc3c2=O)cc1,-8,3,17,-2,80*,85*,84*
Cc1cc(C)c2[nH]c(O)c(N=NC(=O)c3cc4c(s3)CCCC4)c2c1,-6,18,13,1,-11,.,.
COC(=O)c1ccc(CNC(=O)COC(=O)c2cc(Cl)ccc2O)cc1,.,-7,-8,.,52*,-5,44

# Source: PubChem
